mHtt clearance: compounds clearing mutant huntingtin protein; HeLa Exon1htt(103Q)mCFP, aggregate imaging; zero = plate's median compound well; inhibition, % at 1.5 µM; hit rate 0.42% among 47,000; AID 853;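 active = inhibition of aggregate fluorescence above about 70%, also judged a hit by eye on the cell image, limit read from the data, passing the limit was not always enough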;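 note: cells exposed to compound for three days before fixation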
D1 mod: D1 dopamine receptor (human) allosteric modulation. HEK293 D1, CRE-luciferase, dopamine EC30 potentiation; actives deviate in either direction. B-score at 10 µM. hit rate 5.9% among 58,000. AID 641;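 active = luminescence count or its row- and column-corrected plate score outside the 99.7% band of the plate's sample wells, on either side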
HEK293 NFkB inh: inhibitors of the PMA/ionomycin-induced NF-kB reporter in HEK293 cells. HEK-293 NF-kB luciferase reporter, luminescence. inhibition, % at 3 µM. hit rate 0.21% among 62,000. AID 465;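 active = inhibition above the mean of all tested compounds plus 3 SD, cut at about 40% in these data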;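 note: 0% = stimulated DMSO wells and 100% = 10 µM reference inhibitor 5653914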
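Timing: 1 h pretreatment, 16 h stimulation, 37 °C; system: HEK-293 cells with stable firefly luciferase reporter driven by four HIV NF-kB elements; doses: 3 µM once, 0.30% DMSO; measured by: luciferase luminescence; control set: DMSO and 10 µM reference inhibitor; repeats: single test; reagent: PMA plus ionomycin mix as NF-kB-activating stimulus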
Jurkat viability: cytotoxicity toward Jurkat cells; Jurkat E6.1 viability, ATP luminescence, 48 h; inhibition, % at 4 µM; hit rate 1.2% among 56,000; AID 463;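 active = inhibition above the mean inhibition of all tested compounds plus 3 SD, cut at about 28% in these data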
M1 agonist: agonists of M1 muscarinic receptor | B-score at 10 µM | CHO-M1 cells, Fluo-4 calcium fluorescence, agonist mode; hits give high values | hit rate 3% among 64,000;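 active = fluorescence rise, raw or as B-score row- and column-corrected plate score, outside the 99.7% band of its plate's samples, either direction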
M1 antag: antagonists of rat M1 muscarinic receptor. CHO-M1 cells, Fluo-4 calcium, ACh EC80 antagonist mode; hits give low values. B-score at 10 µM. hit rate 3.4% among 64,000. AID 628;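 active = calcium fluorescence response, raw or row-and-column corrected B-score, differing from the plate sample mean either way at a set confidence level, mostly lower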
Target sequence (P08482 whole entry, looked up): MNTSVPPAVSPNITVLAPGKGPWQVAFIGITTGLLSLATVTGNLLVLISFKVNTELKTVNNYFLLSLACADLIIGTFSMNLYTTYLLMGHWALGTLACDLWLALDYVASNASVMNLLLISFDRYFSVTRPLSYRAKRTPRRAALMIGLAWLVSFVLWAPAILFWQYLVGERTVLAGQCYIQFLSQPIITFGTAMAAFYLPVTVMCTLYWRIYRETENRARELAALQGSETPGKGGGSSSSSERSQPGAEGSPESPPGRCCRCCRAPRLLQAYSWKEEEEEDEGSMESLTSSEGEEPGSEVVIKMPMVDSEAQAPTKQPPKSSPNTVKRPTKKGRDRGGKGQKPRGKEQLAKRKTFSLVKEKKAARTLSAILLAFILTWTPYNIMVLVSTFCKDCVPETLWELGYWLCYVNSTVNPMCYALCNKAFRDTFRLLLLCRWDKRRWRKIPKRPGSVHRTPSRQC
* hit, by the source's call; x = not tested or not shown. Only some compounds are listed: those with a hit (about 9.5% of all), similar ones and a draw of the others.

SMILES	mHtt clearance	D1 mod	HEK293 NFkB inh	Jurkat viability	M1 agonist	M1 antag
COc1ccc2[nH]c3nc(SCc4nnc(-c5ccc(C)cc5)o4)nnc3c2c1	-5	0.1	12	2	-0.71	-0.034
O=C1NC(c2ccncc2)Nc2ccccc21 (centres undefined)	x	-0.33	17	7	0.06	-0.32
Cc1c(C)n(CC(O)CN2C(=O)c3ccccc3S2(=O)=O)c2ccccc12 (centres undefined)	2	x	x	x	x	x
CCCSc1nnc(Cn2c(=O)sc3ccccc32)n1C	x	x	8	2	-0.49	-0.1
O=C(O)Cn1nnnc1-c1ccc(F)cc1	x	-0.27	1	4	-2*	1.7
O=c1c2ccccc2cnn1-c1nc2ccccc2s1	x	-4.5*	77*	2	-0.81	0.6
Cc1c(C(=O)N2CCCCC2)oc2ccc(S(=O)(=O)N3CC(C)CC(C)C3)cc12 (centres undefined)	19	-1.1	30	32*	2	-0.98
Cc1cc(C)nc(N2CCC(C(=O)NCCc3ccc(F)cc3)CC2)n1	40	-0.21	52*	4	0.47	-0.014
Cc1ccc(C(C(=O)NC(C)(C)C)N(CC2CCCO2)C(=O)Cn2nnc(-c3ccc(C)o3)n2)cc1 (centres undefined)	x	-4.2*	6	4	-1.4	0.0025
CN1CCc2c(sc3c2C(=O)NC(c2cccs2)N3)C1 (centres undefined)	x	-1.4	-14	-7	-0.75	-0.45
O=C(c1ccco1)[C@@H]1[C@@H]2C(=O)N(c3ccccc3)C(=O)[C@@H]2C2c3ccccc3C=CN21 (some centres undefined)	-2	0.97	8	-3	3.9	-0.12
Cc1ccc(-n2ncc3c(N4CCN(c5ccccc5)CC4)ncnc32)c(C)c1	x	-4*	x	x	-0.41	-0.19
Cc1[nH]c2ccccc2c1C(=O)CN1CCCCC1C (centres undefined)	4	0.23	12	7	0.92	0.34
Cc1csc(SCC(=O)NC(=O)NCc2ccccc2)n1	78*	1.2	8	9	0.46	-0.73
Brc1ccc(C2=Nn3c(nnc3-c3n[nH]c4c3CCC4)SC2)cc1	x	0.74	32	79*	0.015	-1.2
Cc1ccc(C)c(S(=O)(=O)C(C#N)c2nc3ccccc3nc2N2CC(C)OC(C)C2)c1 (centres undefined)	-72	-2.7*	2	-5	5.5	-0.0087
COc1ccc(C(=O)NCc2nnc(SCC(=O)N3CCCCC3)o2)cc1OC	-53	0.025	13	x	-0.14	-0.38
O=C(Nc1ccc(S(=O)(=O)N2CCCC2)cc1)C1COc2ccccc2O1 (centres undefined)	x	0.45	0	-5	-0.26	-0.19
Cc1ccc(Cn2c(NCCc3ccccc3)nc3c2c(=O)n(C)c(=O)n3C)cc1	71*	2.9	25	5	-1.1	-0.36
CCCCN1C2=NCCCN2c2ccccc21	29	x	x	x	x	x
CCC1CCCCN1c1nc2c(c(=O)n(C)c(=O)n2C)n1CCSc1nc2ccccc2o1 (centres undefined)	x	x	10	2	0.19	-0.71*
CCn1c(C2CC(=O)N(c3ccc(C)c(C)c3)C2)nc2ccccc21 (centres undefined)	x	-0.24	23	-2	0.81	-0.35
COc1ccc(S(=O)(=O)N2CCN(c3c(C)cccc3C)CC2)cc1OC	x	0.35	12	-4	0.19	-0.19
COC(=O)c1ccccc1NC(=O)c1cc(-c2ccc(OC)c(OC)c2)on1	71*	-0.23	20	-3	-0.43	-0.046
CC(C)c1nnc(NC(=O)CCC(=O)NCc2ccco2)s1	16	-0.13	6	1	x	x
SMILES	mHtt clearance	D1 mod	HEK293 NFkB inh	Jurkat viability	M1 agonist	M1 antag
COC(=O)c1ccc(Cl)c(NS(=O)(=O)c2ccc3c(c2)OCCO3)c1	39	-0.26	10	58*	0.012	-0.17
CCc1cc2c(=O)n(Cc3ccco3)c(SCc3c(C)noc3C)nc2s1	x	3.1	22	88*	-0.71	0.21
O=C(Nc1ccccc1Cl)N1CCN(c2ccc3nnc(-c4ccc(F)cc4)n3n2)CC1	2	1.1	23	8	0.46	-0.28
CC(C)(C)c1cc(NS(=O)(=O)c2ccc3c(c2)OCCO3)on1	-24	-1.3	23	-4	-0.014	0.018
CCCn1nc(C(=O)N2CC(=O)Nc3ccccc32)c2ccccc2c1=O	4	1.3	6	74*	0.046	0.14
N#Cc1nc(COc2cccc(Cl)c2)oc1N1CCN(c2ccccc2)CC1	56	0.42	9	7	-0.9	-0.66
CCOC(=O)CSC1=C(C#N)C(c2ccc(C)s2)CC(=O)N1 (centres undefined)	-4	0.78	23	86*	-0.16	0.32
CCOC(=O)N1CCC(N2C(=O)c3ccccc3C2Nc2ccc(Cl)cn2)CC1 (centres undefined)	-26	-0.75	11	7	0.92	-0.0045
COc1ccccc1NC(=O)NCCCN1CCN(c2cccc(Cl)c2)CC1	15	-4.2*	16	-4	-0.77	-0.29
Cn1c(=O)[nH]c(=O)c2c1nc(Sc1nc3ccccc3s1)n2Cc1ccccc1	x	4*	9	9	-0.77	-0.059
CC(C)COC(=O)n1c(SCC(=O)N(C)C)nc2ccccc21	x	2.5	4	2	1.3	0.55
CNC(=O)c1ccsc1NC(=O)c1ccccc1	x	17*	6	-7	0.35	-1.3
CCCn1c(=O)c2ccccc2n2c(SCCOc3ccc(C)cc3)nnc12	x	x	11	-4	0.27	-0.047
CN1C(=O)/C(=C/c2cc(N=Nc3ccccc3)ccc2O)SC1=S	-8	x	x	x	x	x
Cc1c(NC(=O)CSc2nc3ccccc3n2C)c(=O)n(-c2ccccc2)n1C	-48	-0.62	9	-6	0.023	0.14
CC(C)OC(=O)N(C)c1ccc(C(O)(C(F)(F)F)C(F)(F)F)cc1	76*	x	x	x	x	x
COc1cc2nc(-c3cccs3)oc(=O)c2cc1OC	22	5.6*	15	-2	1.5	-0.15
Cc1nc(N)sc1-c1csc(Nc2ccc(Cl)cn2)n1	-62	1.1	6	12	-0.5	-0.14
COc1ccc(CCNC2CCN(C)CC2)cc1OC	26	1.1	14	-1	-0.36	-0.49
Cn1cc(S(=O)(=O)CC(=O)Nc2ccc3c(c2)OCCO3)c2ccccc21	32	0.11	24	x	-0.92	-1.3
CCCCCn1c(SCC#N)nc2cc(C(=O)NCC3CCCO3)ccc2c1=O (centres undefined)	28	x	4	1	2.5*	0.0015
CC(C)C(=O)Nc1ccc(C(=O)NNC(=O)c2ccco2)cc1	42	x	x	x	x	x
Cc1ccc(C)c(SCC(=O)OCC(=O)c2ccco2)c1	x	0.0069	-18	x	-0.17	-0.21
CC(C)c1ccc(O)c(NC(=O)c2ncn[nH]2)c1	x	0.1	4	1	0.2	2.3*
O=C1CC(=O)C(n2cncn2)C(c2ccc(Cl)cc2)C1 (centres undefined)	32	x	x	x	x	x
SMILES	mHtt clearance	D1 mod	HEK293 NFkB inh	Jurkat viability	M1 agonist	M1 antag
COc1cc(C2Nc3ccc4ncccc4c3C3=C2C(=O)CCC3)cc(OC)c1O (centres undefined)	-47	1.3	14	71*	-0.62	0.4
Nc1nc2ccc(Oc3ccccc3)cc2s1	x	-4.5*	-10	21	2.1	-0.026
CCC/C(O)=C1\C(=O)CC(C)(C)CC1=Nc1ccc(OC)cc1OC	-249	1.1	21	86*	2.1	-0.36
CC1CCCCC1n1c(=S)[nH]c2ccccc2c1=O (centres undefined)	x	1.9	8	x	0.034	-0.54
NC(=O)c1ccsc1NC(=O)COc1ccccc1	x	1.2	-7	1	1	-0.54
CC(c1nnc(SCC(=O)N2CCc3ccccc32)n1-c1ccc(Cl)cc1)N(C)C (centres undefined)	12	x	x	x	x	x

Bioassay records deposited in PubChem BioAssay by several laboratories.
